{"source": "paper PMC2821697", "about": "(Bioorganic & medicinal chemistry, 2009)", "key": {"[1]": {"tested_on": "MDA-MB-231 (estrogen receptor negative breast cancer)", "experiment": "Cell growth inhibition assay", "format": "cell-based", "conditions": "Homo sapiens, MDA-MB-231, 72 h, read-out: ED50 against MDA-MB-231", "method_in_brief": "(§1)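 Trypsinized cells were seeded in 96-well plates, then exposed 72 h to test compound from DMSO-diluted stock. Cells were TCA-fixed, stained with 0.4% SRB for 10 min, and dye solubilized in trizma base; A515. ED50 is the concentration halving net protein increase, mean ± SEM of ≥2 independent determinations.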"}, "DU145 (prostate cancer)": {"tested_on": "DU145 (prostate cancer)", "experiment": "Cell growth inhibition assay", "format": "cell-based", "conditions": "Homo sapiens, DU-145, 72 h, read-out: ED50 against DU145"}, "[2]": {"tested_on": "KB (nasopharyngeal carcinoma)", "experiment": "Cell growth inhibition assay", "format": "cell-based", "conditions": "Homo sapiens, 72 h, read-out: ED50 against KB", "method_in_brief": "as §1"}, "A549 (human lung cancer)": {"tested_on": "A549 (human lung cancer)", "experiment": "Cell growth inhibition assay", "format": "cell-based", "conditions": "A549, 72 h, read-out: ED50 against A549", "method_in_brief": "as §1"}, "[3]": {"tested_on": "SK-BR-3 (HER2 over-expressing breast cancer)", "experiment": "Cell growth inhibition assay", "format": "cell-based, human", "conditions": "for ED50 against SK-BR-3: mean ED50+SEM, 2 or more independent tests, SRB, 72 h; for cancer cell line selectivity: fold more potent against SK-BR-3 compared with other cancer cell lines tested: SK-BR-3 versus six additional tested cancer cell lines", "method_in_brief": "as §1"}, "[4]": {"tested_on": "MCF10A normal breast cell line", "experiment": "MTT assay, MCF10A normal breast cell line", "format": "cell-based", "conditions": "72 h, single experiment", "method_in_brief": "(§2)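 184A1 and MCF10A were from ATCC. Cells were seeded at 5000/well in the recommended growth medium and incubated overnight. Test compound dissolved in DMSO was then added, followed by 72 h at 37 °C, 5% CO2. MTT reagent was added for 2 h, and formazan was read at OD 570. Data are mean and standard deviation of replicates from a single experiment.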"}, "[5]": {"tested_on": "SK-BR-3 breast cancer cell line", "experiment": "MTT assay, SK-BR-3", "format": "cell-based, human", "conditions": "72 h, single experiment"}, "[6]": {"tested_on": "184A1 normal breast cell line", "experiment": "MTT assay, 184A1 normal breast cell line", "format": "cell-based", "conditions": "72 h, single experiment", "method_in_brief": "as §2"}}}
{"smiles": "Cc1cccc2c1ccc1c3occ(C)c3c(=O)oc21", "note": "[Compound 1, Neo-tanshinlactone]", "values": [{"measurement": "IC50", "setting": "[1]", "value": "37.9 ± 1.4", "unit": "µM"}, {"measurement": "IC50", "setting": "DU145 (prostate cancer)", "value": "58.3 ± 2", "unit": "µM"}, {"measurement": "IC50", "setting": "[2]", "value": "> 37.9", "unit": "µM"}, {"measurement": "IC50", "setting": "A549 (human lung cancer)", "value": "54.2 ± 3.4", "unit": "µM"}]}
{"smiles": "Cc1cccc(-c2cc3occ(C)c3c(=O)o2)c1", "note": "[Compound 10, 3-Methyl-6-m-tolyl-4H-furo[3,2-c]pyran-4-one]", "values": [{"measurement": "ED50 against SK-BR-3", "setting": "[3]", "value": "1.50 ± 0.04", "unit": "µM"}]}
{"smiles": "COc1cccc(-c2cc3occ(C)c3c(=O)o2)c1", "note": "[Compound 11, 6-(3-Methoxyphenyl)-3-methyl-4H-furo[3,2-c]pyran-4-one]", "values": [{"measurement": "IC50", "setting": "[2]", "value": "> 78.1", "unit": "µM"}]}
{"smiles": "CCOc1cccc(-c2cc3occ(C)c3c(=O)o2)c1", "note": "[Compound 12, 6-(3-Ethoxyphenyl)-3-methyl-4H-furo[3,2-c]pyran-4-one]", "values": [{"measurement": "ED50 against SK-BR-3", "setting": "[3]", "value": "0.67 ± 0.03", "unit": "µM"}]}
{"smiles": "COc1cc(OC)cc(-c2cc3occ(C)c3c(=O)o2)c1", "note": "[Compound 25, 6-(3,5-Dimethoxyphenyl)-3-methyl-4H-furo[3,2-c]pyran-4-one]", "values": [{"measurement": "potency against SK-BR-3 relative to 1", "setting": "[3]; ED50 compared with neo-tanshinlactone (1)", "value": "approximately threefold"}, {"measurement": "cancer cell line selectivity: fold more potent against SK-BR-3 compared with other cancer cell lines tested", "setting": "[3]", "value": "100- to 250 fold"}, {"measurement": "ED50 against SK-BR-3", "setting": "[3]", "value": "0.28 ± 0.01", "unit": "µM"}, {"measurement": "interpolated ED50 against MCF10A", "setting": "[4]", "value": "> 35.0", "unit": "µM"}, {"measurement": "interpolated ED50 against SK-BR-3", "setting": "[5]", "value": 1.0, "unit": "µM"}, {"measurement": "IC50", "setting": "[2]", "value": "> 69.9", "unit": "µM"}, {"measurement": "interpolated ED50 against 184A1", "setting": "[6]", "value": 16.8, "unit": "µM"}]}
{"smiles": "COc1cc(-c2cc3occ(C)c3c(=O)o2)cc(OC)c1OC", "note": "[Compound 27, 3-Methyl-6-(3,4,5-trimethoxyphenyl)-4H-furo[3,2-c]pyran-4-one]", "values": [{"measurement": "cancer cell line selectivity: fold more potent against SK-BR-3 compared with other cancer cell lines tested", "setting": "[3]", "value": "100- to 250 fold"}, {"measurement": "ED50 against SK-BR-3", "setting": "[3]", "value": "0.44 ± 0.01", "unit": "µM"}, {"measurement": "IC50", "setting": "[2]", "value": "> 63.3", "unit": "µM"}]}
